14 compounds from ChEMBL document CHEMBL3596191, “Inhibition studies of bacterial, fungal and protozoan β-class carbonic anhydrases with Schiff bases incorporating sulfonamide moieties” (Bioorg Med Chem, 2015) can be followed below.

A short description of assay [1]: Selectivity ratio of Ki for human alpha-carbonic anhydrase 1 to Ki for Cryptococcus neoformans beta-carbonic anhydrase. The procedure, abridged: (§1)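 Ki ratio, human CA isoform Ki divided by pathogen β-CA Ki, used as an index of selectivity for the pathogen enzyme over the human enzyme.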
The nature of assay [2]: Selectivity ratio of Ki for human alpha-carbonic anhydrase 2 to Ki for Brucella suis beta-carbonic anhydrase 2.
Assay [3] in a line: Selectivity ratio of Ki for human alpha-carbonic anhydrase 1 to Ki for Leishmania donovani chagasi beta-carbonic anhydrase. The procedure, abridged: as §1
A short description of assay [4]: Selectivity ratio of Ki for human alpha-carbonic anhydrase 1 to Ki for Brucella suis beta-carbonic anhydrase 2.
A short description of assay [5]: Selectivity ratio of Ki for human alpha-carbonic anhydrase 2 to Ki for Brucella suis beta-carbonic anhydrase 1.
The nature of assay [6]: Inhibition of Cryptococcus neoformans beta-carbonic anhydrase incubated for 15 mins prior to testing by stopped-flow CO2 hydration assay. The procedure, abridged:
(§2)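 CO2 was 1.7–17 mM. Initial rates were taken from at least six traces of the first 5–10% of reaction over 10–100 s, with uncatalysed rates subtracted. Inhibitor dilutions were in water down to 0.01 nM, preincubated with enzyme 15 min at room temperature.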

Assay [7] in a line: Inhibition of Brucella suis beta-carbonic anhydrase 1 incubated for 15 mins prior to testing by stopped-flow CO2 hydration assay. In outline:
(§3)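 Stopped-flow CO2 hydration; 0.2 mM phenol red read at 557 nm in 10 mM Hepes pH 7.4, 10 mM Tris-HCl, 0.1 M NaSO4; CO2 1.7–17 mM. Inhibitor (10 mM water stock, diluted down to 0.01 nM) preincubated with enzyme 15 min at room temperature. Initial rates from at least six traces of the first 5–10% of reaction, over 10–100 s, with uncatalysed rates subtracted.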

Assay [8] concerns Brucella suis. In words: Potency index, ratio of dichlorphenamide Ki to compound Ki for Brucella suis beta-carbonic anhydrase 2.
Assay [9] in a line: Inhibition of Leishmania donovani chagasi beta-carbonic anhydrase incubated for 15 mins prior to testing by stopped-flow CO2 hydration assay. The procedure, abridged: as §2
Assay [10] relates to Brucella suis. As to the kind of experiment: Potency index, ratio of benzolamide Ki to compound Ki for Brucella suis beta-carbonic anhydrase 2.
Assay [11] in a line: Selectivity ratio of Ki for human alpha-carbonic anhydrase 2 to Ki for Leishmania donovani chagasi beta-carbonic anhydrase. The procedure, abridged:
as §1

A short description of assay [12]: Inhibition of Brucella suis beta-carbonic anhydrase 2 incubated for 15 mins prior to testing by stopped-flow CO2 hydration assay. The procedure, abridged: as §3
Assay [13] can be described thus: Selectivity ratio of Ki for human alpha-carbonic anhydrase 2 to Ki for Cryptococcus neoformans beta-carbonic anhydrase. The procedure, abridged: as §1
The subject of assay [14] is Brucella suis. In words: Potency index, ratio of acetazolamide Ki to compound Ki for Brucella suis beta-carbonic anhydrase 2.
Assay [15] in a line: Selectivity ratio of Ki for human alpha-carbonic anhydrase 1 to Ki for Brucella suis beta-carbonic anhydrase 1.

One may read the Ki as the dissociation constant of the complex between target and ligand, obtained from inhibition or displacement.

On to `N#Cc1ccc(/C=N/CCc2ccc(S(N)(=O)=O)cc2)cc1`, for which the Ratio Ki in assay [1] worked out at 106; in [2] it was 215; in [3], 1.6; in assay [4], 662; in assay [5], 8.4; in assay [8] it was 100. Further, the Ratio Ki in [10] was determined as 100; in assay [11], 0.5; in [13] it was 34.6; in assay [14], 100; in [15], 25.7. For the same compound, the Ki in assay [6] was found to be 0.0206 µM; in [7], 0.0853 µM; in assay [9], 1.4 µM; in assay [12], 0.00331 µM.
Consider `NS(=O)(=O)c1ccc(CC/N=C/c2ccc(-c3ccccc3)cc2)cc1`, for which the Ratio Ki in [1] turned out to be 4860; in [2], 46.5; in assay [3], 12.9; in assay [4] it was 465; in assay [5] it was 11.7; in assay [8], 10. Besides, the Ratio Ki was found to be 10 in assay [10]; 1.3 in assay [11]; 487 in assay [13]; 10 in assay [14]; 117 in assay [15]. Moreover, the Ki in [6] turned out to be 0.00144 µM; in assay [7], 0.0597 µM; in assay [9] it was 0.542 µM; in assay [12], 0.0151 µM.
Take `COc1ccc(/C=N/CCc2ccc(S(N)(=O)=O)cc2)c(O)c1`: the Ratio Ki in [1] worked out at 258; in [2] it was 31.8; in assay [3] it was 23.2; in assay [4], 201; in assay [5] it was 6.4; in [8] it was 10. Besides, the Ratio Ki in assay [10] came to 10; in assay [11], 3.7; in [13], 40.9; in assay [14], 10; in assay [15], 40.2. For the same compound, the Ki in assay [6] was found to be 0.017 µM; in assay [7], 0.11 µM; in assay [9], 0.19 µM; in [12], 0.0219 µM.
`CSc1ccc(/C=N/CCc2ccc(S(N)(=O)=O)cc2)cc1`: the Ratio Ki in assay [1] was determined as 135; in assay [2] it was 24.7; in assay [3], 13.6; in [4], 102; in assay [5] it was 8.9; in assay [8] it was 10. In addition, the Ratio Ki was determined as 10 in assay [10]; 3.3 in [11]; 32.5 in assay [13]; 10 in [14]; 37 in assay [15]. Besides, the Ki turned out to be 0.0218 µM in assay [6], 0.0794 µM in assay [7], 0.216 µM in [9] and 0.0287 µM in assay [12].
`NS(=O)(=O)c1ccc(CC/N=C/c2ccc(Br)cc2O)cc1`: the Ratio Ki came to 190 in assay [1]; 20.8 in assay [2]; 2.1 in assay [3]; 132 in assay [4]; 0.9 in assay [5]; 10 in assay [8]. For the same compound, the Ratio Ki in assay [10] came to 10; in [11], 0.3; in assay [13], 29.9; in [14] it was 10; in assay [15], 5.6. In addition, the Ki in assay [6] was determined as 0.0223 µM; in assay [7], 0.761 µM; in [9] it was 1.98 µM; in assay [12], 0.032 µM.
`NS(=O)(=O)c1ccc(CC/N=C/c2cccc(Br)c2O)cc1`: the Ratio Ki in assay [1] is 340; in assay [2], greater than 412; in [3], 4.2; in [4], 220; in [5], greater than 222; in [8] it was 10. Also, the Ratio Ki is 10 in assay [10]; greater than 7.9 in [11]; greater than 637 in assay [13]; 10 in [14]; 118 in [15]. Moreover, the Ki in assay [6] is 0.0157 µM; in assay [7], 0.0452 µM; in assay [9], 1.27 µM; in assay [12] it was 0.0243 µM.
On to `NS(=O)(=O)c1ccc(/N=C/c2ccc(Br)cc2O)cc1`, for which the Ratio Ki in assay [1] is 256; in assay [2], 29.9; in assay [3], less than 1.7; in assay [4], 183; in assay [5], 1.1; in [8], 10. The Ratio Ki is 10 in [10]; less than 0.3 in assay [11]; 41.9 in assay [13]; 10 in [14]; 6.9 in assay [15]. The Ki in assay [6] is 0.0169 µM; in assay [7] it was 0.625 µM; in [9] it was greater than 2.5 µM; in [12], 0.0237 µM.
As to `COc1cc([N+](=O)[O-])ccc1/C=N/CCc1ccc(S(N)(=O)=O)cc1`, the Ratio Ki was found to be 10.1 in assay [1]; 1 in [2]; 0.1 in assay [3]; 1.3 in assay [4]; 0.5 in assay [5]; 0.09 in assay [11]. Besides, the Ratio Ki in assay [13] was determined as 7.9; in [14], 2; in assay [15] it was 0.7. Further, the Ki in assay [6] was 0.0212 µM; in assay [7] it was 0.33 µM; in assay [9], 1.94 µM; in assay [12], 0.163 µM.
As to `NS(=O)(=O)c1ccc(/N=C/c2ccco2)c(F)c1`, the Ratio Ki in assay [1] worked out at 21.3; in [2], 0.4; in assay [3], 1.5; in assay [4] it was 1.5; in [5], 0.2; in assay [11], 0.4. For the same compound, the Ratio Ki in assay [13] worked out at 5.5; in [14], 2; in assay [15], 0.8. For the same compound, the Ki in assay [6] stood at 0.0116 µM; in assay [7], 0.308 µM; in [9], 0.168 µM; in assay [12], 0.162 µM.
Regarding `NS(=O)(=O)c1ccc(CC/N=C/c2ccc(S(=O)(=O)O)o2)cc1`, the Ratio Ki was found to be 236 in assay [1]; 18.1 in assay [2]; 2 in assay [3]; 111 in assay [4]; 0.7 in [5]; 10 in assay [8]. In addition, the Ratio Ki stood at 10 in [10]; 0.3 in assay [11]; 38.5 in assay [13]; 10 in [14]; 4.2 in [15]. Further, the Ki in [6] came out at 0.0121 µM; in [7], 0.682 µM; in assay [9], 1.43 µM; in assay [12] it was 0.0257 µM.
As for `NS(=O)(=O)c1ccc(/N=C/c2ccc(-c3ccccn3)cc2)cc1`, the Ratio Ki in assay [1] turned out to be 202; in assay [2], 2.7; in assay [3] it was 3.5; in [4] it was 17.1; in assay [5], 0.7; in assay [11], 0.5. Also, the Ratio Ki in [13] stood at 31.4; in [15] it was 4.6. For the same compound, the Ki came to 0.0217 µM in [6], 0.94 µM in assay [7], 1.25 µM in [9] and 0.255 µM in assay [12].
As to `NS(=O)(=O)c1ccc(CC/N=C/c2ccc(-c3ccccn3)cc2)cc1`, the Ratio Ki in assay [1] is 69.9; in assay [2] it was 16.3; in [3], 1.1; in assay [4], 54.2; in assay [5] it was 0.8; in [8], 10. Besides, the Ratio Ki in [10] amounted to 10; in [11], 0.3; in [13], 20.9; in assay [14] it was 10; in assay [15], 2.5. Moreover, the Ki amounted to 0.0192 µM in assay [6], 0.529 µM in assay [7], 1.24 µM in assay [9] and 0.0248 µM in [12].
As for `NS(=O)(=O)c1ccc(/N=C/c2csc3ccccc23)cc1`, the Ratio Ki in [1] was found to be 183; in assay [2] it was 3.2; in assay [3], 2.1; in [4], 14.8; in assay [5], 0.6; in assay [11], 0.5. In addition, the Ratio Ki in [13] came to 39.8; in assay [15], 3. Also, the Ki was found to be 0.0167 µM in assay [6], 1.03 µM in assay [7], 1.42 µM in assay [9] and 0.207 µM in [12].
As for `NS(=O)(=O)c1ccc(/N=C/c2ccc(-c3ccccc3)cc2)c(F)c1`, the Ratio Ki in [1] amounted to 159; in [2] it was 3.1; in assay [3] it was 9.7; in assay [4] it was 9.4; in [5], 1; in assay [11] it was 3.2. Also, the values for the Ratio Ki in assay [13], in assay [14] and in [15] were 52.4, 2 and 2.9, respectively. Also, the Ki in [6] was determined as 0.0095 µM; in assay [7], 0.523 µM; in [9], 0.155 µM; in [12], 0.161 µM.
